From PubChem BioAssay
SENP1 FRET inh – SENP1 (human) catalytic domain inhibition. inhibition, % at 10 µM. recombinant SENP1 catalytic domain, CyPet-SUMO1-YPet FRET cleavage. 360,000 tested, 0.21% active. AID 624204;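 active means inhibition at least 30% at 10 µM, raw YFP signal under a set limit, fluorescence ratio 0.5 to 1.5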
Target sequence (Q9P0U3 419-644 limits assumed): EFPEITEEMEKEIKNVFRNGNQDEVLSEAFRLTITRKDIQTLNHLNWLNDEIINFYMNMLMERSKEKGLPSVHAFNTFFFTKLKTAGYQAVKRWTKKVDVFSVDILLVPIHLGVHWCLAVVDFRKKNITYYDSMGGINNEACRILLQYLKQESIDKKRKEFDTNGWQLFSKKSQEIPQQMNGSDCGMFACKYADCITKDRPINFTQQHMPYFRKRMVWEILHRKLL
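Test system: recombinant human SENP1 catalytic domain, His6-tagged / Medium: pH 8 Tris buffer with EDTA, NaCl, BME, BSA, NP40, catalase / Also added: SUMO1 FRET substrate flanked by Cypet and Ypet, 25 nM / Times: 50 min reaction at room temperature / Signal: FRET, CFP and YFP emission / Control set: no-enzyme low control and enzyme-plus-DMSO high control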
SENP8 block-1 – inhibitors of human SENP8 protease; inhibition, % at 20 µM; recombinant SENP8, Nedd8 substrate fluorescence; Q96LD8; 360,000 tested, 0.64% active; in the data active means inhibition mostly above about 40%, no sharp cut-off; inactive means mostly below about 27%
Target sequence (Q96LD8 whole entry, looked up): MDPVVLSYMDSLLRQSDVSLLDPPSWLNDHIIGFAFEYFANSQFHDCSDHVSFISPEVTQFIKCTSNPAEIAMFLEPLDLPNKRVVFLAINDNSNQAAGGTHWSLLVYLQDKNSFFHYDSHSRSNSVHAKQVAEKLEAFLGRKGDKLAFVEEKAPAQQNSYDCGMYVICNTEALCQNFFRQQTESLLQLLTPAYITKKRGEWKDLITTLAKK
SENP7 inh – blocks the human protease SENP7. 330,000 tested, 1.5% active. recombinant SENP7, Z-RLRGG-aminoluciferin luminescence, 40 min. inhibition, % at 5 µM. AID 434973. Q9BQF6;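 active means inhibition above about 50% at the single test dose, limit read from the data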
SENP6 block – inhibitors of human SENP6 protease | Q9GZR1 | Recombinant SENP6 catalytic domain, aminoluciferin luminescence | inhibition, % at 10 µM | 330,000 tested, 1.8% active | AID 2599;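 active means inhibition above about 50% at the single tested dose, limit read from the data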
SENP8 block-2 – SENP8 protease inhibition; inhibition, % at 10 µM; Q96LD8; purified SENP8, Z-RLRGG-aminoluciferin cleavage, luminescence; AID 2540; 330,000 tested, 1.2% active; in the data active means inhibition above about 50%
SENP8 confirm – confirmation of human SENP8 protease inhibitors | Recombinant SENP8, Z-RLRGG-aminoluciferin luminescence, 60 min | inhibition, % at 12.5 µM | 6,200 tested, 40% active | shares compounds with SENP7 inh;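 active means mean inhibition across replicates above about 50%, limit read from the data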
SENP6 conf – confirmation of human SENP6 protease inhibitors | shares compounds with SENP7 inh | recombinant SENP6, Z-RLRGG-aminoluciferin luminescence | inhibition, % at 12.5 µM | 6,200 tested, 58% active
SENP7 confirm – human SENP7 inhibition, confirmed | shares compounds with SENP7 inh | recombinant SENP7, Z-RLRGG-aminoluciferin luminescence, 40 min | inhibition, % at 12.5 µM | 6,200 tested, 69% active | AID 488917
Casp3 select – caspase-3 inhibition (SENP selectivity assay); shares compounds with SENP7 inh; purified caspase-3, Z-DEVD-aminoluciferin luminescence, 60 min; inhibition, % at 12.5 µM; 6,200 tested, 60% active; AID 488918;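 active means mean inhibition above about 50%, limit read from the data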
Target sequence (P42574 28-227 limits assumed): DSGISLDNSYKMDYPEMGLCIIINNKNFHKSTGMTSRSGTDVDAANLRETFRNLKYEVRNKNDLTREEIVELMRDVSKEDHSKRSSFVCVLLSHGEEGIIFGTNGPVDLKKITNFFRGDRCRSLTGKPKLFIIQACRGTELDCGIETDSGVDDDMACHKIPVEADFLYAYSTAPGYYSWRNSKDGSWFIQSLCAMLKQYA
SENP luc ctr – luminescence interference (SENP counter-screen). shares compounds with SENP7 inh. Pre-incubated SENP8/Z-RLRGG-aminoluciferin, luciferase luminescence interference. inhibition, % at 12.5 µM. 6,200 tested, 39% active. AID 488919;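 active means mean inhibition above about 50% when retested at one dose, limit read from the data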
Hits are given with their value. Rows were chosen to be rich in hits. Some 2.5% of all compounds tested hit in one or more screens of this group.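 How the source made its calls, unless noted: active means mean inhibition above about 50% in the one-dose retest (limit read from the data); inactive means the rest.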

For CCOP(=O)(OCC)c1cccc(P(=O)(c2ccccc2)c2ccccc2)c1O the results were SENP1 FRET inh inactive, SENP8 block-1 inactive, SENP7 inh inactive, SENP6 block inactive and SENP8 block-2 inactive.
Screening Nc1ccc2oc(-c3cc(Br)ccc3Cl)nc2c1 returned SENP1 FRET inh inactive, SENP8 block-1 inactive, SENP7 inh inactive, SENP6 block inactive and SENP8 block-2 inactive.
For Cc1ccc(S(=O)(=O)N2CCOC23CCN(C(=O)C(=O)NCCC(C)C)CC3)cc1 the results were SENP1 FRET inh inactive, SENP8 block-1 inactive, SENP7 inh inactive, SENP6 block inactive and SENP8 block-2 inactive.
CC(C)C(=O)Nc1ccc2nn(-c3ccccc3)nc2c1 was read as SENP1 FRET inh inactive, SENP8 block-1 inactive, SENP7 inh 51, SENP6 block inactive, SENP8 block-2 inactive, SENP8 confirm inactive, SENP6 conf inactive, SENP7 confirm 71, Casp3 select inactive and SENP luc ctr inactive.
Screening CCCCCCN1C=CC(=C2C(=O)c3ccccc3C2=O)C=C1 returned SENP1 FRET inh 48, SENP8 block-1 inactive, SENP7 inh 76, SENP6 block 87, SENP8 block-2 85, SENP8 confirm inactive, SENP6 conf inactive, SENP7 confirm inactive, Casp3 select inactive and SENP luc ctr inactive.
COc1ccccc1NC(=O)NC(=O)N(C(C)C)S(C)(=O)=O was read as SENP1 FRET inh inactive, SENP8 block-1 inactive, SENP7 inh inactive, SENP6 block inactive and SENP8 block-2 inactive.
Screening Cc1ccc(NC(=O)C2CCCN(C(=O)Nc3ccc(F)cc3)C2)cc1 (stereo unspecified) returned SENP1 FRET inh inactive, SENP8 block-1 inactive, SENP7 inh inactive, SENP6 block inactive and SENP8 block-2 inactive.
NCCNc1cc(N2CCCC2)ccc1[N+](=O)[O-] was read as SENP1 FRET inh inactive, SENP8 block-1 inactive, SENP7 inh 77, SENP6 block inactive, SENP8 block-2 inactive, SENP8 confirm inactive, SENP6 conf inactive, SENP7 confirm inactive, Casp3 select inactive and SENP luc ctr inactive.
CCn1ccc(C(=O)Nc2ccc3c(c2)CCC3)n1 was read as SENP1 FRET inh inactive, SENP8 block-1 inactive, SENP7 inh 59, SENP6 block inactive, SENP8 block-2 inactive, SENP8 confirm inactive, SENP6 conf inactive, SENP7 confirm 81, Casp3 select 65 and SENP luc ctr 57.
COc1ccc(C(=O)O/N=C2\C(=O)N(C)c3ccccc32)cc1 was read as SENP1 FRET inh inactive, SENP8 block-1 inactive, SENP7 inh inactive, SENP6 block inactive and SENP8 block-2 inactive.
Cc1ccc(C)c(C(=O)N(C)CC(=O)Nc2ccccc2C(F)(F)F)c1 was read as SENP1 FRET inh inactive, SENP8 block-1 inactive, SENP7 inh inactive, SENP6 block inactive and SENP8 block-2 inactive.
`CC(=O)NC12CC3CC(C1)CC(C(=O)OCC(=O)NC(=O)c1cccn1C)(C3)C2` gave SENP1 FRET inh inactive, SENP8 block-1 inactive, SENP7 inh inactive, SENP6 block inactive and SENP8 block-2 inactive.
`CSc1ccc(NC(=O)Nc2cccn(Cc3ccccc3F)c2=O)cc1` gave SENP1 FRET inh inactive, SENP8 block-1 inactive, SENP7 inh inactive, SENP6 block 63, SENP8 block-2 inactive, SENP8 confirm inactive, SENP6 conf inactive, SENP7 confirm inactive, Casp3 select inactive and SENP luc ctr inactive.
`COc1cccc(-c2cc(C(=O)N3CCCCCC3)no2)c1` gave SENP1 FRET inh inactive, SENP8 block-1 inactive, SENP7 inh inactive, SENP6 block 67, SENP8 block-2 inactive, SENP8 confirm 62, SENP6 conf 61, SENP7 confirm 85, Casp3 select 62 and SENP luc ctr inactive.
For COc1ccc(NC(=O)c2cnn(-c3ccccc3)c2C)cc1 the results were SENP1 FRET inh inactive, SENP8 block-1 inactive, SENP7 inh 90, SENP6 block 90, SENP8 block-2 80, SENP8 confirm inactive, SENP6 conf 82, SENP7 confirm 97, Casp3 select 92 and SENP luc ctr 56.
Cn1c(C(=O)OC(C(=O)NCc2ccco2)c2ccncc2)cc2sccc21 (stereo unspecified) was read as SENP1 FRET inh inactive, SENP8 block-1 inactive, SENP7 inh inactive, SENP6 block inactive and SENP8 block-2 inactive.
For COc1ccc(C(=O)/C=C/Nc2ccc(NC(C)=O)cc2)cc1OC the results were SENP1 FRET inh inactive, SENP8 block-1 inactive, SENP7 inh inactive, SENP6 block inactive and SENP8 block-2 inactive.
Screening c1ccc(-c2nnc(-c3ccncc3)o2)cc1 returned SENP1 FRET inh inactive, SENP8 block-1 inactive, SENP7 inh inactive, SENP6 block inactive and SENP8 block-2 inactive.
`COC(=O)c1ccc(COC(=O)c2ccccn2)cc1` gave SENP1 FRET inh inactive, SENP8 block-1 inactive, SENP7 inh 82, SENP6 block 75, SENP8 block-2 inactive, SENP8 confirm 76, SENP6 conf 74, SENP7 confirm 91, Casp3 select 92 and SENP luc ctr 76.
`Cc1ccc(C(=O)NNC(=S)Nc2cccc3ccccc23)s1` gave SENP1 FRET inh inactive, SENP8 block-1 inactive, SENP7 inh inactive, SENP6 block 54.5, SENP8 block-2 inactive, SENP8 confirm inactive, SENP6 conf inactive, SENP7 confirm inactive, Casp3 select inactive and SENP luc ctr inactive.
For Clc1cc2nc(-c3cccnc3Cl)[nH]c2cc1Cl the results were SENP1 FRET inh inactive, SENP8 block-1 inactive, SENP7 inh 73, SENP6 block 77, SENP8 block-2 inactive, SENP8 confirm inactive, SENP6 conf inactive, SENP7 confirm 90, Casp3 select 59 and SENP luc ctr inactive.
`C=C(C)Cn1c(N2CCC(Cc3ccccc3)CC2)nc2c1c(=O)[nH]c(=O)n2C` gave SENP1 FRET inh inactive, SENP8 block-1 inactive, SENP7 inh inactive, SENP6 block 97.6, SENP8 block-2 81.0, SENP8 confirm inactive, SENP6 conf inactive, SENP7 confirm inactive, Casp3 select inactive and SENP luc ctr inactive.
Screening Cc1ccc(-c2nnc(-c3ccccc3)o2)cc1Br returned SENP1 FRET inh inactive, SENP8 block-1 inactive, SENP7 inh 75, SENP6 block 59, SENP8 block-2 inactive, SENP8 confirm inactive, SENP6 conf inactive, SENP7 confirm inactive, Casp3 select inactive and SENP luc ctr inactive.
